Results from ChEMBL document CHEMBL4145531, “Synthesis of novel Chlorin e6-curcumin conjugates as photosensitizers for photodynamic therapy against pancreatic carcinoma” (Eur J Med Chem, 2018).
Activity calls are given as the source filed them. The rule behind the calls is not given here.

Experiments:
[1] = test system: ASPC1; test: Potency index, ratio of chlorin e6 IC50 to compound IC50 for phototoxicity in human AsPC1 cells; assay type: functional
[2] = Selectivity index, ratio of IC50 for dark toxicity in human MIAPaCa2 cells to IC50 for phototoxicity in human MIAPaCa2 cells; assay type: cell-based, MIA PaCa-2; details: read-out: Ratio IC50
Outline: (§1)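 The ratio is the dark-toxicity IC50 over the phototoxicity IC50 in the same cell line, both from 72h MTT. The dark arm received no light. The photo arm was irradiated at 660 nm, 50 mW, 9 J/cm² after 3h compound exposure.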

[3] = test system: ASPC1; test: Phototoxicity in human AsPC1 cells assessed as induction of apoptosis by measuring early apoptotic cells at 60 nM preincubated for 3 hrs followed by 9 J/cm2 laser light irradiation and measured after 24 hrs by Annexin V-FITC/propidium iodide staining based flow cytometry (reference value: 7.05%); assay type: functional
[4] = test system: MIA PaCa-2; test: Phototoxicity in human MIAPaCa2 cells assessed as reduction in cell viability preincubated for 3 hrs followed by 9 J/cm2 laser light irradiation and measured after 72 hrs by MTT assay; assay type: functional, cell-based; details: MIA PaCa-2, light or radiation study
Outline: (§2)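 Cells were seeded at 5.0 x 10^3 per well and incubated overnight at 37 °C. AsPC-1 was in RPMI-1640 and MIA PaCa-2/PANC-1 in DMEM, with 10% FBS. Cells took up compound for 3h, then received 660 nm laser light (50 mW, 9 J/cm²).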

[5] = test system: ASPC1; test: Phototoxicity in human AsPC1 cells assessed as induction of apoptosis by measuring live cells at 60 nM preincubated for 3 hrs followed by 9 J/cm2 laser light irradiation and measured after 24 hrs by Annexin V-FITC/propidium iodide staining based flow cytometry (reference value: 91.51%); assay type: functional
[6] = Drug uptake in human AsPC1 cells at 5 uM after 3 hrs by FACS analysis relative to chlorin e6; assay type: ADME, cell-based; details: aspc1, 3 h
Outline: (§3)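 AsPC-1 cells (2 x 10^5) were seeded and kept in the dark at 37 °C for 24h. They were then incubated with 5 µM compound for 30 min to 24h. Cells were harvested by trypsin, washed three times in PBS and resuspended in PBS. Uptake was read as mean fluorescence intensity by FACS.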

[7] = test system: ASPC1; test: Phototoxicity in human AsPC1 cells assessed as induction of apoptosis by measuring necrotic cells at 40 nM preincubated for 3 hrs followed by 9 J/cm2 laser light irradiation and measured after 24 hrs by Annexin V-FITC/propidium iodide staining based flow cytometry (reference value: 1.03%); assay type: functional
[8] = test system: ASPC1; test: Phototoxicity in human AsPC1 cells assessed as induction of apoptosis by measuring upregulation of Bax expression at 20 to 40 nM preincubated for 3 hrs followed by 9 J/cm2 laser light irradiation and measured after 24 hrs by Western blot analysis; assay type: functional, cell-based
Outline: (§4)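 Cells in six-well plates were exposed to compound for 3h and irradiated at 660 nm (50 mW, 9 J/cm²), then incubated 24h. Lysis was on ice in modified RIPA buffer (pH 7.4) with protease inhibitors. After clearing at 10,000g for 10 min at 4 °C, proteins were separated by 10% SDS-PAGE, blotted and detected by ECL.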

[9] = test system: ASPC1; test: Phototoxicity in human AsPC1 cells assessed as reduction in cell viability preincubated for 3 hrs followed by 9 J/cm2 laser light irradiation and measured after 72 hrs by MTT assay; assay type: functional, cell-based; details: ASPC1, light or radiation study; outline: as §2
[10] = Drug uptake in human AsPC1 cells at 5 uM up to 0.5 to 24 hrs by FACS analysis; assay type: ADME, cell-based; details: aspc1, 5 µM; outline: as §3
[11] = test system: PANC-1; test: Phototoxicity in human PANC1 cells assessed as reduction in cell viability preincubated for 3 hrs followed by 9 J/cm2 laser light irradiation and measured after 72 hrs by MTT assay; assay type: functional, cell-based; details: PANC-1, light or radiation study; outline: as §2
[12] = Dark toxicity in human AsPC1 cells assessed as reduction in cell viability after 72 hrs by MTT assay; assay type: cell-based
Outline: (§5)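 AsPC-1 cells were grown in RPMI-1640, and MIA PaCa-2 and PANC-1 in DMEM, each with 10% FBS and 1% penicillin/streptomycin. 5.0 x 10^3 cells were seeded and left overnight at 37 °C. They were exposed to 0-300 µM compound for 3h without laser irradiation, then held 72h in the dark at 37 °C, 5% CO₂. Viability was read by MTT.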

[13] = test system: ASPC1; test: Phototoxicity in human AsPC1 cells assessed as induction of apoptosis by measuring live cells at 40 nM preincubated for 3 hrs followed by 9 J/cm2 laser light irradiation and measured after 24 hrs by Annexin V-FITC/propidium iodide staining based flow cytometry (reference value: 91.51%); assay type: functional
[14] = test system: MIA PaCa-2; test: Potency index, ratio of chlorin e6 IC50 to compound IC50 for phototoxicity in human MIAPaCa2 cells; assay type: functional
[15] = Drug uptake in human AsPC1 cells at 5 uM by FACS analysis; assay type: ADME, cell-based; details: aspc1, 5 µM, TDE = time-dependent effect; outline: as §3
[16] = Dark toxicity in human PANC1 cells assessed as reduction in cell viability after 72 hrs by MTT assay; assay type: cell-based, PANC-1; outline: as §5
[17] = Selectivity index, ratio of IC50 for dark toxicity in human PANC1 cells to IC50 for phototoxicity in human PANC1 cells; assay type: cell-based, PANC-1; details: read-out: Ratio IC50; outline: as §1
[18] = Selectivity index, ratio of IC50 for dark toxicity in human AsPC1 cells to IC50 for phototoxicity in human AsPC1 cells; assay type: cell-based; details: read-out: Ratio IC50; outline: as §1
[19] = test system: ASPC1; test: Phototoxicity in human AsPC1 cells assessed as induction of apoptosis by measuring late apoptotic cells at 20 nM preincubated for 3 hrs followed by 9 J/cm2 laser light irradiation and measured after 24 hrs by Annexin V-FITC/propidium iodide staining based flow cytometry (reference value: 0.41%); assay type: functional
[20] = Dark toxicity in human MIAPaCa2 cells assessed as reduction in cell viability after 72 hrs by MTT assay; assay type: cell-based, MIA PaCa-2; outline: as §5
[21] = test system: ASPC1; test: Phototoxicity in human AsPC1 cells assessed as induction of apoptosis by measuring necrotic cells at 60 nM preincubated for 3 hrs followed by 9 J/cm2 laser light irradiation and measured after 24 hrs by Annexin V-FITC/propidium iodide staining based flow cytometry (reference value: 1.03%); assay type: functional
[22] = Induction of singlet oxygen production in DMSO assessed as DPBF absorption intensity (reference value: 100%); assay type: functional
Outline: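 DPBF (50 µM in DMSO) was mixed with 1 µM photosensitizer in the dark. Samples were irradiated at 660 nm, 50 mW, 2 J/cm² for 40 s. Singlet oxygen was read as the decay of normalized DPBF absorbance at 418 nm relative to a DPBF-only control.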

[23] = Solubility of the compound in 2% DMSO/98% de-ionized water at 8.2 uM; assay type: physicochemical; details: buffer
[24] = test system: ASPC1; test: Phototoxicity in human AsPC1 cells assessed as induction of apoptosis by measuring necrotic cells at 20 nM preincubated for 3 hrs followed by 9 J/cm2 laser light irradiation and measured after 24 hrs by Annexin V-FITC/propidium iodide staining based flow cytometry (reference value: 1.03%); assay type: functional
[25] = test system: ASPC1; test: Phototoxicity in human AsPC1 cells assessed as induction of apoptosis by measuring downregulation of Bcl2 expression at 20 to 40 nM preincubated for 3 hrs followed by 9 J/cm2 laser light irradiation and measured after 24 hrs by Western blot analysis; assay type: functional, cell-based; outline: as §4
[26] = Drug uptake in human AsPC1 cells at 5 uM after 24 hrs by FACS analysis relative to chlorin e6; assay type: ADME, cell-based; details: aspc1, 24 h; outline: as §3

## C=Cc1c(C)c2cc3nc(c(CC(=O)OC)c4[nH]c(cc5nc(cc1[nH]2)C(C)=C5CC)c(C)c4C(=O)NCCOCCOCCNC(=O)CCCC(=O)Oc1ccc(/C=C/C(=O)CC(=O)/C=C/c2ccc(O)c(OC)c2)cc1OC)C(CCC(=O)OC)C3C (stereo unspecified)
[1]
  Ratio IC50: 488
[2]
  selectivity ratio: 2370
[3]
  Activity: 24.82%
[4]
  IC50: 35 nM
[5]
  Activity: 51.45%
[6]
  fold change (FC): 47
[7]
  Activity: 2.22%
[8]
  Activity: Active
[9]
  IC50: 40 nM
[10]
  Drug uptake: Active
[11]
  IC50: 40 nM
[12]
  IC50 at 72 h: 186000 nM
[13]
  Activity: 70.74%
[14]
  Ratio IC50: 452
[15]
  Drug uptake: Tde
[16]
  IC50 at 72 h: > 300000 nM
[17]
  selectivity ratio: > 7500
[18]
  selectivity ratio: 4650
[19]
  Activity: 6.1%
[20]
  IC50 at 72 h: 83000 nM
[21]
  Activity: 8.08%
[22]
  Activity: 12.1%
[23]
  solubility: Soluble
[24]
  Activity: 1.43%
[25]
  Activity: Active
[26]
  fold change (FC): 29
